ChEMBL document CHEMBL1122233, “Antihypertensive 9-substituted 1-oxa-4,9-diazaspiro[5.5]undecan-3-ones” (J Med Chem, 1983)

What was measured:
Assay type in all cases: functional, Artery
Conditions in all cases: route oral
Rattus norvegicus [1] = test: Percentage fall in systolic blood pressure after 3 hr at 0.31 mg/kg given perorally
Outline: (§1)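 Male Okamoto-Aoki spontaneously hypertensive rats, trained, in groups of four matched for mean systolic pressure; five treated groups and one vehicle control run concurrently. Oral dosing in water (solution or suspension, 0.1 mL/10 g) on two consecutive mornings. On day 2, rats were restrained at 30.0 ± 1.0 °C and tail-cuff systolic pressure recorded at 1–4 h; percent fall versus control, 1-tail t test, p ≤ 0.05.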

Rattus norvegicus [2] = test: Percentage fall in systolic blood pressure after 1 hr at 0.31 mg/kg given perorally; outline: as §1
Rattus norvegicus [3] = test: Percentage fall in systolic blood pressure after 1 hr at 1.25 mg/kg given perorally; outline: as §1
Rattus norvegicus [4] = test: Percentage fall in systolic blood pressure after 2 hr at 0.31 mg/kg given perorally; outline: as §1
Rattus norvegicus [5] = test: Percentage fall in systolic blood pressure after 2 hr at 1.25 mg/kg given perorally; outline: as §1
Rattus norvegicus [6] = test: Percentage fall in systolic blood pressure after 4 hr at 0.31 mg/kg given perorally; outline: as §1
Rattus norvegicus [7] = test: Percentage fall in systolic blood pressure after 4 hr at 1.25 mg/kg given perorally; outline: as §1
Rattus norvegicus [8] = test: Percentage fall in systolic blood pressure after 3 hr at 1.25 mg/kg given perorally; outline: as §1

COc1cc2nc(N3CCN(C(=O)c4ccco4)CC3)nc(N)c2cc1OC [PRAZOSIN]
Decrease in SBP (Rattus norvegicus [1]): 21% | Decrease in SBP (Rattus norvegicus [2]): 19% | Decrease in SBP (Rattus norvegicus [3]): 26% | Decrease in SBP (Rattus norvegicus [4]): 31% | Decrease in SBP (Rattus norvegicus [5]): 46% | Decrease in SBP (Rattus norvegicus [6]): 26% | Decrease in SBP (Rattus norvegicus [7]): 31% | Decrease in SBP (Rattus norvegicus [8]): 36%
